Converted amounts (≈) assume the structure as drawn. The source made the active and inactive calls. The rule behind the calls is not given here.
Columns and labels:
Staphylococcus aureus [1] = test: Induction of membrane damage of methicillin-resistant Staphylococcus aureus USA300 JE2 at MIC after 18 hrs by propidium iodide staining-based flow cytometric method; type: functional, organism-based
How it was run: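 Flow cytometry membrane-permeability assay. […] Propidium iodide stock at 1 mg/mL added, held 15–20 min in the dark, then cells washed three times and resuspended in PBS. Controls: PI-stained untreated cells and cells treated with 70% ethanol.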

[2] = Stability in tris buffer at pH 7.4 at 1 uM after 2 hrs by LC-MS/MS method; type: physicochemical; conditions: pH 7.4, 2 h
How it was run: (§1)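 Stability tested in simulated gastric fluid (pH 1.2), simulated intestinal fluid (pH 6.8) and 50 mM tris buffer (pH 7.4) using literature protocols.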

Escherichia coli [3] = test: Induction of membrane damage of Escherichia coli K-12 at 2 times MIC after 18 hrs by transmission electron microscopic method; type: functional, organism-based
Staphylococcus aureus [4] = test: Induction of biofilm dispersion of methicillin-resistant Staphylococcus aureus USA300 JE2 at MIC after 24 hrs by crystal violet staining-based assay relative to control; type: functional
How it was run: (§2)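 Preformed-biofilm dispersion. Gelatin-coated wells seeded with 1 × 10^6 CFU/mL in TSB with 0.5% glucose and grown 24 h at 37 °C. Medium replaced with 2-fold dilutions in fresh TSB with 0.5% glucose, then a further 24 h at 37 °C. Biofilm fixed with methanol, stained with 0.1% crystal violet, dissolved in methanol:acetic acid:water 4:1:5 and read at OD540.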

[5] = Stability in simulated gastric fluid at pH1.2 at 1 uM after 2 hrs by LC-MS/MS method; type: ADME; conditions: simulated gi fluid, pH 1.2, 2 h; how it was run: as §1
Staphylococcus aureus [6] = test: Inhibition of biofilm formation of methicillin-resistant Staphylococcus aureus USA300 JE2 at MIC after 24 hrs by crystal violet staining-based assay relative to control; type: functional
How it was run: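 Biofilm formation inhibition. Gelatin-coated wells received 2-fold dilutions in TSB with 0.5% glucose plus cells at 2 × 10^6 CFU/mL from fresh culture. Incubated at 37 °C for 24 h. Wells gently rinsed, stained with 0.1% crystal violet for 10 min, destained in methanol:acetic acid:water 4:1:5 and read at OD540.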

Staphylococcus aureus [7] = test: Antibacterial activity against methicillin-resistant Staphylococcus aureus USA300 JE2 at 10 times MIC after 6 days by Kirby Bauer method; type: functional, organism-based
How it was run: (§3)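 Mutant-resistance disc assay. Culture grown in Mueller Hinton broth for 4 h, diluted to 1.5 × 10^8 CFU/mL (0.5 McFarland) and spread on Mueller Hinton agar. 6 mm paper discs loaded with compound in DMSO at 10 × MIC. Plates at 37 °C. Inhibition zone diameter read at 24 h. Plates then kept 6 days and checked for colonies growing inside the zone.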

Staphylococcus aureus [8] = test: Bacteriostatic activity against methicillin-resistant Staphylococcus aureus USA300 JE2 at 3 times MIC after 1 to 24 hrs by time killing assay; type: functional, organism-based
How it was run: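 Time-kill. Culture grown in Mueller Hinton broth at 37 °C for 6 h, adjusted to about 7.5 × 10^6 CFU/mL and exposed to 3 × MIC at 37 °C. Samples taken at 0, 1, 2, 3, 4, 6 and 24 h, serially diluted 10-fold in 0.9% saline and plated on Mueller Hinton agar for 24 h at 37 °C. Colonies counted and plotted as log CFU/mL. Triplicate.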

Staphylococcus aureus [9] = test: Antibacterial activity against methicillin-resistant Staphylococcus aureus USA300 JE2 at 10 times MIC after 24 hrs by Kirby Bauer method; type: functional; how it was run: as §3
[10] = Metabolic stability in human liver S9 fraction at 1 uM after 5 to 60 mins by LC-MS/MS method; type: ADME, subcellular; conditions: s9, 1 µM
How it was run: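 Compounds incubated with human liver S9 fraction, covering phase I and phase II enzymes; depletion followed over incubation time as percent remaining. Mean ± S.D., n = 3.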

Escherichia coli [11] = test: Antibacterial activity against Escherichia coli K-12 after 24 hrs by broth microdilution method; type: functional
How it was run: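 Broth microdilution per ASM Clinical Microbiology Procedures Handbook (3rd ed.); 1 mg/mL DMSO stock serially 2-fold diluted in Mueller Hinton broth with 5% DMSO; inoculum from direct colony suspension at 0.5 McFarland; static incubation 37 °C, 24 h. MIC = lowest concentration without visible growth (eye and OD600). Vancomycin and gentamicin positive controls, medium negative control; triplicate.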

Staphylococcus aureus [12] = test: Induction of membrane damage of methicillin-resistant Staphylococcus aureus USA300 JE2 at 2 times MIC after 18 hrs by transmission electron microscopic method; type: functional, organism-based
How it was run: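 TEM. […] Cells washed three times in PBS, then fixed in 2% glutaraldehyde with 2% paraformaldehyde in 0.1 M phosphate buffer.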

[13] = Cytotoxicity against HCEC after 24 hrs by MTT assay; design: species or system Homo sapiens
How it was run: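 HCEC cells grown in HCEC medium at 37 °C in a hypoxia chamber, seeded 6000 cells/well, left 24 h, then exposed 24 h to 200, 100, 50, 25, 12.5, 6.25 or 0 (vehicle) µg/mL. MTT added from a 2 mg/mL stock for 2 h, formazan dissolved in DMSO, absorbance read at 570 nm.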

Staphylococcus aureus [14] = test: Induction of biofilm dispersion of methicillin-resistant Staphylococcus aureus USA300 JE2 at 2 times MIC after 24 hrs by crystal violet staining-based assay relative to control; type: functional; how it was run: as §2
Staphylococcus aureus [15] = test: Antibacterial activity against methicillin-resistant Staphylococcus aureus USA300 JE2 after 24 hrs by broth microdilution method; type: functional; conditions: USA300 JE2, 24 h
How it was run: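 Broth microdilution. Test material taken from a 1 mg/mL DMSO stock and serially diluted 2-fold in Mueller Hinton broth containing 5% DMSO. Wells inoculated with a direct colony suspension at 0.5 McFarland, then incubated statically at 37 °C for 24 h. MIC is the lowest concentration with no growth, read by eye and by OD600. Vancomycin and gentamicin as positive controls. Run in triplicate.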

Galleria mellonella = test: Toxicity in Galleria mellonella larvae assessed as decrease in survival at 0.5 times MIC after 96 hrs; type: organism-based; conditions: in vivo
[16] = Stability in simulated intestinal fluid at pH 6.8 at 1 uM after 2 hrs by LC-MS/MS method; type: ADME; conditions: simulated gi fluid, pH 6.8, 2 h; how it was run: as §1
Staphylococcus aureus [17] = test: Antibacterial activity against methicillin-resistant Staphylococcus aureus USA300 JE2 at 10 ug after 24 hrs by Kirby Bauer method; type: functional; conditions: USA300 JE2, 24 h, read-out: DIZ
How it was run: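 Disc diffusion reference, streptomycin 10 µg. 0.5 McFarland inoculum spread on Mueller Hinton agar with 6 mm discs. Incubated at 37 °C and inhibition zone diameter measured after 24 h.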

| Molecule | MIC (Escherichia coli [11]; K-12, 24 h) | MIC (Staphylococcus aureus [15]) | also measured |
| --- | --- | --- | --- |
| CS(=O)(=O)NC(=O)c1cccc2nc3c(Cl)ccc(Cl)c3nc12 | 64 µg/mL (≈ 173 µM) | 16 µg/mL (≈ 43.2 µM) | Activity (Staphylococcus aureus [1]): inactive; Stability [2]: Stable; Activity (Escherichia coli [3]): inactive; Activity (Staphylococcus aureus [4]): 42%; Stability [5]: Stable; inhibition (INH) (Staphylococcus aureus [6]): 82%; Activity (Staphylococcus aureus [7]): Active; Activity (Staphylococcus aureus [8]): Active; diameter of the inhibition zone (DIZ) (Staphylococcus aureus [9]): 19 mm; Stability [10]: Stable; Activity (Staphylococcus aureus [12]): inactive; IC50 [13]: 208 µM; Activity (Staphylococcus aureus [14]): 61%; Activity (Galleria mellonella): Non-Toxic; Stability [16]: Stable |
| COC(=O)c1cccc2nc3c(Cl)ccc(Cl)c3nc12 | 64 µg/mL (≈ 208 µM) | 128 µg/mL (≈ 417 µM) |  |
| N#CNC(=O)c1cccc2nc3cccc(Cl)c3nc12 | 128 µg/mL (≈ 453 µM) | 128 µg/mL (≈ 453 µM) |  |
| Cc1cccc2nc3cccc(C(=O)NS(C)(=O)=O)c3nc12 | 32 µg/mL (≈ 101 µM) | 32 µg/mL (≈ 101 µM) | Activity (Staphylococcus aureus [7]): Active |
| COc1ccc(Br)c2nc3c(C(=O)NC#N)cccc3nc12 | 32 µg/mL (≈ 89.6 µM) | 256 µg/mL (≈ 717 µM) |  |
| CN(C(=O)c1cccc2nc3cccc(Cl)c3nc12)S(C)(=O)=O | 64 µg/mL (≈ 183 µM) | > 256 µg/mL |  |
| COc1cc(Br)cc2nc3cccc(C(=O)O)c3nc12 | 128 µg/mL (≈ 384 µM) | 128 µg/mL (≈ 384 µM) |  |
| CN(C(=O)c1cccc2nc3ccccc3nc12)S(C)(=O)=O | 128 µg/mL (≈ 406 µM) | 256 µg/mL (≈ 812 µM) |  |
| O=C(NO)c1cccc2nc3cccc(Cl)c3nc12 | 128 µg/mL (≈ 468 µM) | 32 µg/mL (≈ 117 µM) |  |
| CC(C)(C)[Si](C)(C)ON |  |  | Activity (Staphylococcus aureus [7]): Active; diameter of the inhibition zone (DIZ) (Staphylococcus aureus [9]): 11 mm |
| GENTAMICIN |  |  | MIC (Escherichia coli [11]): 0.25 µg/mL |
| NC(=O)c1cccc2nc3cccc(Cl)c3nc12 | 128 µg/mL (≈ 497 µM) | > 256 µg/mL |  |
| CN[C@@H]1[C@H](O[C@H]2[C@H](O[C@H]3[C@H](O)[C@@H](O)[C@H](N=C(N)N)[C@@H](O)[C@@H]3N=C(N)N)O[C@@H](C)[C@]2(O)C=O)O[C@@H](CO)[C@H](O)[C@H]1O [STREPTOMYCIN] |  |  | zone of inhibition at 10 µg/disc (Staphylococcus aureus [17]): 18 mm |
| CS(=O)(=O)NC(=O)c1cccc2nc3ccccc3nc12 | 128 µg/mL (≈ 425 µM) | 128 µg/mL (≈ 425 µM) |  |
| N#CNC(=O)c1cccc2nc3cccc(F)c3nc12 | 128 µg/mL (≈ 481 µM) | 128 µg/mL (≈ 481 µM) |  |

From ChEMBL document CHEMBL4138243, “Synthesis, biological evaluation, and metabolic stability of phenazine derivatives as antibacterial agents” (Eur J Med Chem, 2018)
